Consider 11 molecules from PMC9463588 (The Journal of Biological Chemistry, 2022).

“Also recorded” adds a separate entry of the source. Read-outs that look alike come from different tables or passages of the source.

In data set [1] the target is T1, human CYP8B1 (Homo sapiens, UniProt Q9UNU6).
T1 sequence (Q9UNU6 26-501 limits assumed): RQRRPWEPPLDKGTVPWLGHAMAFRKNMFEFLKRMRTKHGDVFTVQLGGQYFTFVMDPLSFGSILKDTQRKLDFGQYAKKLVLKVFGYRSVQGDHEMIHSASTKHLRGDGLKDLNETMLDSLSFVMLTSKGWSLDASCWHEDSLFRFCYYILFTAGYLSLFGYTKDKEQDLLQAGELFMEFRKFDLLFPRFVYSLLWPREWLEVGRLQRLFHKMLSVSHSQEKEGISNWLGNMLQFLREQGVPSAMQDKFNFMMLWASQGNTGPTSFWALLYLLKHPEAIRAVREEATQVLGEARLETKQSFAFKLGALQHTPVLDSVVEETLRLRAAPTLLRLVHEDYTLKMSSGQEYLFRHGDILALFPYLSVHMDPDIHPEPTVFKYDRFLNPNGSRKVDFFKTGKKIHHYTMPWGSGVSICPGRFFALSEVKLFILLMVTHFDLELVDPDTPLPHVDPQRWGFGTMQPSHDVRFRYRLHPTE
The data set is described as follows: Ligand-binding assay by shift of the heme Soret peak, wild type CYP8B1. The following applies: for Shift in Soret peak: spectral binding type, wild type CYP8B1; for Kd / KD: azoles, single site binding fit, interval in parentheses. Summed up: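 Recombinant human CYP8B1 was expressed in E. coli with groES-groEL co-expression and purified by Ni-NTA and cation-exchange chromatography. Ligand was titrated into 1 μM enzyme in 50 mM potassium phosphate with 20% glycerol, in a 1 cm cuvette; azoles were dissolved in DMSO. The Soret shift (local absorbance maximum minus minimum) was plotted against concentration and fitted to a single-site specific binding equation, in triplicate.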

Data set [2] addresses T1, human CYP8B1. The experiment in a line: CYP8B1 inhibition assays. In kind it is biochemical. The following applies: activity remaining vs control without inhibitor, 80 μM inhibitor. Summed up: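 Test compound at 80 μM was added to the kinetic assay: 0.01 μM CYP8B1 and 0.06 μM human P450 reductase in 50 mM potassium phosphate pH 7.4 with 20% glycerol, preincubated 10 min at room temperature. Substrate 7α-hydroxycholest-4-en-3-one was added, 200 μM NADPH started the reaction at 37 °C, and chloroform stopped it. The 12α-hydroxy product was measured by HPLC-UV at 240 nm. Activity is % of an inhibitor-free control; duplicate or triplicate.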

The conditions of data set [3]: cited from earlier work.
The target in the next data set is T2, CYP8B1 W281F (Homo sapiens, UniProt Q9UNU6, W281F).
T2 sequence (Q9UNU6 26-501 W281F limits assumed): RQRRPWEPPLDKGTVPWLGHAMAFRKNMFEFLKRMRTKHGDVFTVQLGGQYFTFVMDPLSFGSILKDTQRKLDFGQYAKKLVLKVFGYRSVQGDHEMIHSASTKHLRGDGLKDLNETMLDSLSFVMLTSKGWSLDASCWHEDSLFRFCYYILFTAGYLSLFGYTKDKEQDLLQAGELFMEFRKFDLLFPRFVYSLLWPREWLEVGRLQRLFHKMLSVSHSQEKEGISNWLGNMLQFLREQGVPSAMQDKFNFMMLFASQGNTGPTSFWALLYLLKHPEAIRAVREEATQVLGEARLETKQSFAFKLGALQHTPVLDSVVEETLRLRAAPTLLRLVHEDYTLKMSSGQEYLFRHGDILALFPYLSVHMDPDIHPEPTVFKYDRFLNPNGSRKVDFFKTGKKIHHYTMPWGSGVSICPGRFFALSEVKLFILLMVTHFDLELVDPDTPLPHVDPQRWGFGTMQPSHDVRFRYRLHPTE
The experiment in a line: Ligand-binding assay by shift of the heme Soret peak, CYP8B1 W281F mutant.

Substrate in data set [4]: CC(C)CCC[C@@H](C)[C@H]1CC[C@H]2[C@@H]3[C@H](O)CC4=CC(=O)CC[C@]4(C)[C@H]3CC[C@]12C
In kind it is biochemical, human. The following applies: other: W281F mutant, 95% CI; pH 7.4.

Substrate in data set [5]: CC(C)CCC[C@@H](C)[C@H]1CC[C@H]2[C@@H]3[C@H](O)CC4=CC(=O)CC[C@]4(C)[C@H]3CC[C@]12C
The class given is biochemical, human. To be noted: other: wild type CYP8B1, 95% CI; pH 7.4.

For the molecule `OC(Cn1cncn1)(Cn1cncn1)c1ccc(F)cc1F` [Fluconazole], the entries for the “Shift in Soret peak” value at human CYP8B1 [1] and at human CYP8B1 [1] (listed as fluconazole) were “None” and “did not induce a shift; also recorded: no binding”, respectively. Besides, on human CYP8B1 [2], the “Turnover at 80 μM (%)” value was found to be 95%.

Turning to `C[C@H](CCC(=O)O)[C@H]1CC[C@H]2[C@@H]3[C@H](O)C[C@@H]4C[C@H](O)CC[C@]4(C)[C@H]3C[C@H](O)[C@]12C` [Cholic acid], the critical micellar concentration in data set [3] was approximately 50 µM.

One may read the Kd as the equilibrium constant for the complex coming apart. In the case of `CC(C)CCC[C@@H](C)[C@H]1CC[C@H]2[C@@H]3[C@H](O)CC4=CC(=O)CC[C@]4(C)[C@H]3CC[C@]12C` [7α-hydroxycholest-4-en-3-one], the “Shift in Soret peak” value on human CYP8B1 [1] is given as “type I”. For the same molecule, the Kd at CYP8B1 W281F stood at 34.3 nM.

For the molecule `CC(=O)N1CCN(c2ccc(OCC3COC(Cn4ccnc4)(c4ccc(Cl)cc4Cl)O3)cc2)CC1` (centres unmarked) [Ketoconazole], at human CYP8B1 [1], the Kd came out at 1300 nM, the KD result is on record as “micromolar” and the “Shift in Soret peak” value is “Type II”. For the same molecule, the “Turnover at 80 μM (%)” value on human CYP8B1 [2] is reported as 16%.

On to `Clc1ccc(COC(Cn2ccnc2)c2ccc(Cl)cc2Cl)c(Cl)c1` (centres unmarked) [Miconazole], for which, on human CYP8B1 [1], the Kd came to 98 nM, the KD result was “submicromolar” and the “Shift in Soret peak” value was “Type II”. For the same molecule, on human CYP8B1 [2], the “Turnover at 80 μM (%)” value was 0.75%. For the same molecule, on human CYP8B1 [2] (listed as miconazole), the “Turnover at 80 μM (%)” value is on record as “less than 1%”.

Take `Clc1ccccc1C(c1ccccc1)(c1ccccc1)n1ccnc1` [Clotrimazole]: on human CYP8B1 [1], the Kd was determined as 1600 nM and the “Shift in Soret peak” value is “Type II”. Further, the “Turnover at 80 μM (%)” value on human CYP8B1 [2] is given as 6.8%.

For the molecule `Clc1cccc(C(c2ccc3[nH]cnc3c2)n2ccnc2)c1` (centres unmarked) [Liarozole], at human CYP8B1 [1], the Kd is 1300 nM and the “Shift in Soret peak” value is on record as “Type II”. For the same molecule, at human CYP8B1 [2], the “Turnover at 80 μM (%)” value came to 30%.

Consider `Clc1ccc(COC(Cn2ccnc2)c2ccc(Cl)cc2Cl)cc1` (centres unmarked) [Econazole], for which, at human CYP8B1 [1], the Kd stood at 57 nM, the KD result is reported as “submicromolar” and the “Shift in Soret peak” value was “Type II”. The “Turnover at 80 μM (%)” value at human CYP8B1 [2] turned out to be 1.7%.

In the case of `Clc1ccc(C(Cn2ccnc2)OCc2ccsc2Cl)c(Cl)c1` (centres unmarked) [Tioconazole], on human CYP8B1 [1], the Kd came to 210 nM, the KD result is recorded as “submicromolar” and the “Shift in Soret peak” value is “Type II”. Besides, the “Turnover at 80 μM (%)” value on human CYP8B1 [2] is 1.4%.

B1: CYP8B1 W281F (Homo sapiens; W281F) (protein)
chain: RQRRPWEPPLDKGTVPWLGHAMAFRKNMFEFLKRMRTKHGDVFTVQLGGQYFTFVMDPLSFGSILKDTQRKLDFGQYAKKLVLKVFGYRSVQGDHEMIHSASTKHLRGDGLKDLNETMLDSLSFVMLTSKGWSLDASCWHEDSLFRFCYYILFTAGYLSLFGYTKDKEQDLLQAGELFMEFRKFDLLFPRFVYSLLWPREWLEVGRLQRLFHKMLSVSHSQEKEGISNWLGNMLQFLREQGVPSAMQDKFNFMMLFASQGNTGPTSFWALLYLLKHPEAIRAVREEATQVLGEARLETKQSFAFKLGALQHTPVLDSVVEETLRLRAAPTLLRLVHEDYTLKMSSGQEYLFRHGDILALFPYLSVHMDPDIHPEPTVFKYDRFLNPNGSRKVDFFKTGKKIHHYTMPWGSGVSICPGRFFALSEVKLFILLMVTHFDLELVDPDTPLPHVDPQRWGFGTMQPSHDVRFRYRLHPTE
The Km is the concentration of substrate that gives half-maximal velocity. The kcat is the number of substrate molecules converted per active site and unit of time at saturation. With B1, in data set [4], the Michaelis-Menten constant (Km) amounted to 0.54 µM, the kcat stood at 0.02 s⁻¹ and the kcat/Km stood at 2.2 μM^−^1min^−1.

B2: human CYP8B1 (Homo sapiens) (protein)
chain: RQRRPWEPPLDKGTVPWLGHAMAFRKNMFEFLKRMRTKHGDVFTVQLGGQYFTFVMDPLSFGSILKDTQRKLDFGQYAKKLVLKVFGYRSVQGDHEMIHSASTKHLRGDGLKDLNETMLDSLSFVMLTSKGWSLDASCWHEDSLFRFCYYILFTAGYLSLFGYTKDKEQDLLQAGELFMEFRKFDLLFPRFVYSLLWPREWLEVGRLQRLFHKMLSVSHSQEKEGISNWLGNMLQFLREQGVPSAMQDKFNFMMLWASQGNTGPTSFWALLYLLKHPEAIRAVREEATQVLGEARLETKQSFAFKLGALQHTPVLDSVVEETLRLRAAPTLLRLVHEDYTLKMSSGQEYLFRHGDILALFPYLSVHMDPDIHPEPTVFKYDRFLNPNGSRKVDFFKTGKKIHHYTMPWGSGVSICPGRFFALSEVKLFILLMVTHFDLELVDPDTPLPHVDPQRWGFGTMQPSHDVRFRYRLHPTE
Regarding B2, in data set [5], the Km was 0.5 µM, the kcat was found to be 0.123 s⁻¹ and the kcat/Km amounted to 14.7 μM^−^1min^−1.
